The values below come from ChEMBL document CHEMBL3102807, “Angustifonines A and B, cytotoxic bisindole alkaloids from Bousigonia angustifolia” (J Nat Prod, 2014).

Common to all, as to type: functional, cell-based
One experiment relates to SW480. Kind of experiment: Cytotoxicity against human SW480 cells after 48 hrs by MTT assay. The conditions noted are these: SW480, 48 h. An outline of the steps:
(§1)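 Cells kept in RPMI-1640 or DMEM with 10% FBS, 37 °C, 5% CO2; adherent cells allowed to attach 12 h in 96-well plates. Exposed in triplicate to 0.0625, 0.32, 1.6, 8 and 40 μM for 48 h, cisplatin and paclitaxel as positive controls. MTT (100 μg/well) added for 4 h at 37 °C, lysis in 20% SDS/50% DMF, OD at 595 nm; IC50 by Reed–Muench method.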

The test system of the next experiment is MCF7. Kind of experiment: Cytotoxicity against human MCF7 cells after 48 hrs by MTT assay. The conditions noted are these: MCF7, 48 h. An outline of the steps: as §1
The next experiment has as its system A549. Description: Cytotoxicity against human A549 cells after 48 hrs by MTT assay. The note with it: A549, 48 h. An outline of the steps:
as §1

The next experiment concerns SMMC-7721. Kind of experiment: Cytotoxicity against human SMMC7721 cells after 48 hrs by MTT assay. The note with it: SMMC-7721, 48 h. The essentials:
as §1

The next experiment relates to HL-60. Kind of experiment: Cytotoxicity against human HL60 cells after 48 hrs by MTT assay. The conditions noted are these: HL-60, 48 h. The essentials:
as §1

A value given as a limit tells only on which side of the number the result lay.

Regarding `CC[C@]12C=CCN3Cc4c(n(c5ccccc5c4=O)[C@@H](c4cc5c(cc4OC)NC4=C(C(=O)OC)C[C@]6(CC)C=CCN7CC[C@@]45[C@@H]76)C1)[C@@H]32`, the IC50 amounted to 2.71 µM in the experiment with SW480; 3.61 µM with MCF7; 7.23 µM with A549; 10.6 µM with SMMC-7721; 3.03 µM in the experiment with HL-60.
Consider `CC[C@]12C=CCN3Cc4c(n(c5ccccc5c4=O)[C@@H](c4cc5c(cc4OC)NC4=C(C(=O)OC)C[C@]6([C@@H](C)O)C=CCN7CC[C@@]45[C@@H]76)C1)[C@@H]32`, for which the IC50 with SW480 stood at 13.9 µM; in the experiment with MCF7 it was 12.1 µM; in the experiment with A549 it was 16.2 µM; with SMMC-7721, 15.3 µM; in the experiment on HL-60, 9.6 µM.
As for `CC(=O)O[C@H]1C(=O)[C@@]2(C)[C@H]([C@H](OC(=O)c3ccccc3)[C@]3(O)C[C@H](OC(=O)[C@H](O)[C@@H](NC(=O)c4ccccc4)c4ccccc4)C(C)=C1C3(C)C)[C@]1(OC(C)=O)CO[C@@H]1C[C@@H]2O` [PACLITAXEL], the IC50 in the experiment on SW480, in the experiment on MCF7, with A549, in the experiment with SMMC-7721 and with HL-60 was under 0.008 µM each time.
